For assay [1], the system named is murine leukemia (L1210) cells. Kind of assay: Cell growth inhibitory activity, L1210. The class given is cell-based. The note with it: Mus musculus, L1210, 48 h, read-out: IC50 L1210. In short, it runs like this: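 Murine leukemia cells at 300,000-500,000 cells/mL were mixed 1:1 with dilutions of test compound and incubated at 37 °C for two days. Cell number was counted with a Coulter counter. IC50 is the concentration inhibiting proliferation by 50%, taken from dose–response curves as mean ± SE of at least three independent experiments.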

Assay [2] deals with murine mammary carcinoma (FM3A) cells. As to the kind of experiment: Cell growth inhibitory activity, FM3A. The class given is cell-based. The note with it: Mus musculus, 48 h, read-out: IC50 FM3A/0.
Assay [3] relates to L1210, FM3A, Molt/4, CEM and HeLa cells. As to the kind of experiment: Cell growth inhibitory activity, panel of cell lines. To be noted: for IC50: read-out: IC50 values, range over the cell lines. The class given is cell-based, murine and human. Summed up: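 Murine L1210 leukemia and FM3A mammary carcinoma cells, and human Molt 4, CEM (T-lymphocyte) and HeLa (cervix carcinoma) cells. Cells were suspended at 300,000–500,000 cells/mL and mixed 1:1 with serial dilutions of test compound. Incubated 2 days at 37 °C, then cell number counted with a Coulter counter. IC50 (50% inhibition of proliferation) was taken from dose–response curves as mean ± SE of ≥3 independent experiments.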

For assay [4], the system named is human T-lymphocyte Molt4/C8 cells. Kind of assay: Cell growth inhibitory activity, Molt/4. The assay is classed as cell-based. To be noted: Molt4/C8, 48 h, read-out: IC50 Molt4/C8.
Assay [5] relates to K562 (human chronic myelogenous leukemia) cells. Kind of assay: Flow cytometric analysis of cell cycle distribution. The assay is classed as cell-based. The note with it: 24 h, compound at concentration inhibiting 100% cell growth. Background: In flow cytometry, cells or beads pass a laser one at a time.
In assay [6] the test system is human cervix carcinoma (HeLa) cells. Kind of assay: Cell growth inhibitory activity, HeLa. The assay is classed as cell-based.
The subject of the next assay is bovine brain tubulin. As to the kind of experiment: Inhibition of tubulin polymerization. The class given is biochemical.
Assay [7] has as its system K562 (human chronic myelogenous leukemia) cells. As to the kind of experiment: Concentration inhibiting 100% cell growth of K562 cells. The class given is cell-based.

The structures appear in SMILES notation.

Take `COc1ccc(/C=C\c2cc(OC)c(OC)c(OC)c2)cc1O` [CA4, combretastatin A-4]: the IC50 in assay [1] is 2.8 ± 1.1 nM.

For `COc1ccc2c(N)c(C(=O)c3cc(OC)c(OC)c(OC)c3)oc2c1` [Compound 3a], the IC50 in assay [2] is 280 ± 160 nM; in assay [1], 430 ± 40 nM; in assay [3], 87 to 430 nM. Consider `COc1ccc2c(N(C)C)c(C(=O)c3cc(OC)c(OC)c(OC)c3)oc2c1` [Compound 3b], for which the IC50 in assay [2] was 59 ± 5 nM; in assay [1], 65 ± 5 nM; in assay [3], 48 to 78 nM.

With `COc1ccc2cc(C(OC)c3cc(OC)c(OC)c(OC)c3)oc2c1` (stereo not shown) [Compound 4aa, 6-methoxy-2-(methoxy(3,4,5-trimethoxyphenyl)methyl)benzofuran], the IC50 in assay [4] is greater than 10 µM. Regarding `COc1ccc2c3c(oc2c1)C(=O)c1cc(OC)c(OC)c(OC)c1-3` [Compound 4ac, 3,8,9,10-tetramethoxy-6H-benzo[b]indeno[1,2-d]furan-6-one], the IC50 in assay [4] is greater than 10 µM. For the same molecule, in assay [3] (five cell lines), the “antiproliferative activity (in words)” value is “completely inactive”. `COc1cc(C(=O)c2cc3c(OC)cccc3o2)cc(OC)c1OC` [Compound 4b, (4-Methoxybenzofuran-2-yl)(3,4,5-trimethoxyphenyl)methanone]: the “sub-G0–G1 peak (apoptotic peak, A)” value in assay [5] is reported as 20–44%.

As to `COc1ccc2cc(C(=O)c3cc(OC)c(OC)c(OC)c3)oc2c1` [Compound 4d, (6-Methoxybenzofuran-2-yl)(3,4,5-trimethoxyphenyl)methanone], the IC50 in assay [3] fell in the range of 59 to 110 nM. Take `COc1cc(C(=O)c2cc3cc(Cl)ccc3o2)cc(OC)c1OC` [Compound 4g, (5-Chlorobenzofuran-2-yl)(3,4,5-trimethoxyphenyl)methanone]: the IC50 in assay [4] was greater than 10 µM. `COc1cc(C(=O)c2cc3cc(Br)ccc3o2)cc(OC)c1OC` [Compound 4h, (5-Bromobenzofuran-2-yl)(3,4,5-trimethoxyphenyl)methanone]: the IC50 in assay [4] was greater than 10 µM. On the same count and under the same terms, the result for `COc1cc(C(=O)c2cc3ccc(OC)c(O)c3o2)cc(OC)c1OC` [Compound 4i, (7-Hydroxy-6-methoxybenzofuran-2-yl)(3,4,5-trimethoxyphenyl)methanone] reads greater than 10 µM; that for `COc1cc(C(=O)c2cc3cc(OC)c(OC)c(OC)c3o2)cc(OC)c1OC` [Compound 4k, (5,6,7-Trimethoxybenzofuran-2-yl)(3,4,5-trimethoxyphenyl)methanone], greater than 10 µM.

Consider `COc1cc(C(=O)c2cc3cc(O)ccc3o2)cc(OC)c1OC` [Compound 4l, (5-Hydroxybenzofuran-2-yl)(3,4,5-trimethoxyphenyl)-methanone], for which the IC50 in assay [4] is greater than 10 µM. For `COc1cc(C(=O)c2cc3ccc(O)cc3o2)cc(OC)c1OC` [Compound 4m, (6-Hydroxybenzofuran-2-yl)(3,4,5-trimethoxyphenyl)-methanone], the IC50 in assay [4] is greater than 10 µM. Still for that read-out and setting: the result for `COc1cc(C(=O)c2cc3cccc(O)c3o2)cc(OC)c1OC` [Compound 4n, (7-Hydroxybenzofuran-2-yl)(3,4,5-trimethoxyphenyl)-methanone] reads greater than 10 µM. On to `COc1cc(C(=O)c2oc3cccc(OC)c3c2C)cc(OC)c1OC` [Compound 4p, (4-Methoxy-3-methylbenzofuran-2-yl)(3,4,5-trimethoxyphenyl)methanone], for which, in assay [5], the “effect on cell cycle distribution” value is “accumulate in late S phase” and the “sub-G0–G1 peak (apoptotic peak, A)” value was 20–44%. Turning to `COc1ccc2c(C)c(C(=O)c3cc(OC)c(OC)c(OC)c3)oc2c1` [Compound 4r, (6-Methoxy-3-methylbenzofuran-2-yl)(3,4,5-trimethoxyphenyl)methanone], the IC50 in assay [3] fell in the range of 3 to 27 nM. As for `CCOc1ccc2c(C)c(C(=O)c3cc(OC)c(OC)c(OC)c3)oc2c1` [Compound 4t, (6-Ethoxy-3-methylbenzofuran-2-yl)(3,4,5-trimethoxyphenyl)methanone], the “fold increase of activity relative to 4r” value is listed as 10 fold in assay [3] (L1210, FM3A, Molt/4 and CEM cells); 2 fold in assay [6]. Moreover, in assay [3], the IC50 fell in the range of 1.2 to 6.3 nM. For the molecule `COc1cc(C(=O)c2oc3cc(F)ccc3c2C)cc(OC)c1OC` [Compound 4u, (6-Fluoro-3-methylbenzofuran-2-yl)(3,4,5-trimethoxyphenyl)methanone], in assay [5], the “effect on cell cycle distribution” value was “accumulate in late S phase” and the “sub-G0–G1 peak (apoptotic peak, A)” value is 20–44%. Besides, the “antitubulin polymerization activity (in words)” value in the assay with bovine brain tubulin was “weak antitubulin polymerization activity”. Moreover, the “concentration able to inhibit 100% cell growth after 24 h” value in assay [7] is 1.62 µM. For the molecule `COc1cc(C(=O)c2oc3ccc(O)cc3c2C)cc(OC)c1OC` [Compound 4w, (5-Hydroxy-3-methylbenzofuran-2-yl)(3,4,5-trimethoxyphenyl)methanone], the “sub-G0–G1 peak (apoptotic peak, A)” value in assay [5] was 20–44%.

In the case of `COc1ccc2cc(C(=S)c3cc(OC)c(OC)c(OC)c3)oc2c1` [Compound 4y, (6-methoxybenzofuran-2-yl)(3,4,5-trimethoxyphenyl)methanethione], in assay [4], the IC50 turned out to be 0.1 ± 0.01 µM.

The record behind these values is paper PMC2762272 (Bioorganic & medicinal chemistry, 2009).
